Data on four compounds can be found in ChEMBL document CHEMBL4622976, “Development of pH/Glutathione-Responsive Theranostic Agents Activated by Glutathione S-Transferase π for Human Colon Cancer” (J Med Chem, 2020).

Data set [1] in a line: Antiproliferative activity against rat 9L-2 cells by MTT assay. In kind it is functional, cell-based. Put shortly:
(§1)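 MTT assay. Cells were grown in DMEM/RPMI 1640 with 10% FBS, penicillin and streptomycin at 37 °C under 5% CO2. After a PBS wash, cells got 0.5 mg/mL MTT for 3 h at 37 °C. Formazan was dissolved in DMSO and absorbance read at 570 nm. Inhibition was expressed as a percentage and IC50 calculated. Means ± SD come from three separate experiments.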

Data set [2] can be described thus: Cytotoxicity against human CCD-841 cells by MTT assay. In kind it is cell-based. Put shortly: as §1
A further data set concerns HepG2. The experiment in a line: Antiproliferative activity against human HepG2 cells by MTT assay. In kind it is functional, cell-based. In a few lines: as §1
Data set [3] can be described thus: Dissociation constant, pKa of the compound. It is filed as physicochemical.
Data set [4] deals with HT-29. The experiment in a line: Antiproliferative activity against human HT-29 cells by MTT assay. In kind it is functional, cell-based. In a few lines:
as §1

In data set [5] the test system is HT-29. The experiment in a line: Induction of apoptosis in human HT-29 cells at 2.5 uM incubated for 72 hrs by FITC-AnnexinV/PI staining based flow cytometry relative to control. It is filed as functional. In a few lines:
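HT29 cells were cultured 12 h, then exposed to compound (0.4, 1.0, 2.5 µM) or vehicle for 72 h. Harvested cells were stained with Annexin V and PI, and apoptotic cell percentages measured by flow cytometry. Means ± SD come from three separate experiments.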

Data set [6] relates to HT-29. The experiment in a line: Induction of apoptosis in human HT-29 cells assessed as increase in Bax protein level at 2.5 uM incubated for 72 hrs by Western blot analysis. It is filed as functional, cell-based. In a few lines: (§2)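 HT29 cells (1.5×10^5/mL) were treated for 72 h and lysed. Lysate (0.05 mg/lane) was run on 12% SDS-PAGE and transferred to nitrocellulose. After blocking in 5% non-fat milk, blots were probed for Bax, Bcl-2, cleaved caspase-3, cleaved PARP, LC3, p62 and beclin-1. Levels were normalised to β-actin, and means ± SD taken from three independent assays.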

The subject of data set [7] is HT-29. The experiment in a line: Induction of autophagy in human HT-29 cells assessed as reduction in p62 protein level at 2.5 uM incubated for 72 hrs by Western blot analysis. It is filed as functional, cell-based. In a few lines:
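HT29 cells (1.5×10^5/mL) exposed to compound or vehicle for 72 h, then lysed. Lysates (0.05 mg/lane) run on 12% SDS-PAGE, transferred to nitrocellulose, blocked with 5% non-fat milk and probed for LC3, p62, beclin-1 and β-actin. Bands quantified relative to β-actin, with LC3-II/LC3-I ratio also calculated; means ± SD from three independent assays.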

The test system of data set [8] is HT-29. The experiment in a line: Antitumor activity against human HT-29 cells xenografted in nude BALB/c mouse assessed as tumor weight level at 40 mg/kg, ip dosed every day for 21 days (reference value: 1.49 +/- 0.27 g). In kind it is functional.
Data set [9] concerns HT-29. The experiment in a line: Induction of apoptosis in human HT-29 cells assessed as increase in cleaved PARP protein level at 2.5 uM incubated for 72 hrs by Western blot analysis. It is filed as functional, cell-based. In a few lines: as §2
In data set [10] the test system is HT-29. The experiment in a line: Induction of autophagy in human HT-29 cells assessed as increase in LC3-II protein level at 2.5 uM incubated for 72 hrs by Western blot analysis. It is filed as functional, cell-based. Put shortly:
as §2

In data set [11] the test system is HT-29. The experiment in a line: Induction of autophagy in human HT-29 cells assessed as increase in Beclin-1 protein level at 2.5 uM incubated for 72 hrs by Western blot analysis. In kind it is functional, cell-based. In a few lines:
as §2

Data set [12] has as its system HT-29. The experiment in a line: Induction of apoptosis in human HT-29 cells assessed as reduction in Bcl2 protein level at 2.5 uM incubated for 72 hrs by Western blot analysis. It is filed as functional, cell-based. Put shortly:
as §2

Data set [13] concerns HT-29. The experiment in a line: Induction of apoptosis in human HT-29 cells assessed as increase in cleaved caspase-3 protein level at 2.5 uM incubated for 72 hrs by Western blot analysis. It is filed as functional, cell-based. Put shortly: as §2
Data set [14] deals with HT-29. The experiment in a line: Antitumor activity against human HT-29 cells xenografted in nude BALB/c mouse assessed as reduction in tumor volume at 40 mg/kg, ip dosed every day for 21 days. It is filed as functional, organism-based.
In data set [15] the test system is HT-29. The experiment in a line: Induction of apoptosis in human HT-29 cells assessed as increase in Bax protein level at 10 uM incubated for 72 hrs by Western blot analysis. In kind it is functional, cell-based. Put shortly: (§3)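 HT29 cells (1.5 × 10^5/mL) treated 72 h with compound or vehicle. Lysates loaded at 0.05 mg/lane on 12% SDS-PAGE, transferred to nitrocellulose, blocked in 5% non-fat milk. Probed with antibodies to Bax, Bcl-2, cleaved caspase-3, cleaved PARP, LC3, p62 and beclin-1. Bands quantified relative to β-actin; three independent assays, means ± SD.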

The test system of data set [16] is HT-29. The experiment in a line: Induction of autophagy in human HT-29 cells assessed as reduction in p62 protein level at 10 uM incubated for 72 hrs by Western blot analysis. It is filed as functional, cell-based. Put shortly: as §3
Data set [17] relates to HT-29. The experiment in a line: Induction of apoptosis in human HT-29 cells assessed as reduction in Bcl2 protein level at 10 uM incubated for 72 hrs by Western blot analysis. In kind it is functional, cell-based. In a few lines: as §3
Data set [18] deals with HT-29. The experiment in a line: Induction of apoptosis in human HT-29 cells assessed as increase in cleaved caspase-3 protein level at 10 uM incubated for 72 hrs by Western blot analysis. It is filed as functional, cell-based. Put shortly: as §3
Data set [19] relates to HT-29. The experiment in a line: Induction of apoptosis in human HT-29 cells at 10 uM incubated for 72 hrs by FITC-AnnexinV/PI staining based flow cytometry relative to control. In kind it is functional. In a few lines: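 HT29 cells cultured 12 h, then exposed to compound or vehicle for 72 h. Harvested cells stained with Annexin V plus a viability dye for 15 min at 37 °C. Percentage of apoptotic cells determined by flow cytometry; means ± SD from three separate experiments, compared with control.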

The subject of data set [20] is HT-29. The experiment in a line: Induction of apoptosis in human HT-29 cells assessed as increase in cleaved PARP protein level at 10 uM incubated for 72 hrs by Western blot analysis. It is filed as functional, cell-based. In a few lines:
as §3

In data set [21] the test system is HT-29. The experiment in a line: Induction of autophagy in human HT-29 cells assessed as increase in Beclin-1 protein level at 10 uM incubated for 72 hrs by Western blot analysis. It is filed as functional, cell-based. Put shortly: as §3
Data set [22] has as its system HT-29. The experiment in a line: Induction of autophagy in human HT-29 cells assessed as increase in LC3-II protein level at 10 uM incubated for 72 hrs by Western blot analysis. It is filed as functional, cell-based. Put shortly: as §3

Activity calls are given as the source filed them. The rule behind the calls is not given here.

For `COc1cc(-c2nc(N(C(=O)OCC3=CCCCC3=O)C(=O)OCC3=CCCCC3=O)cc3c2[nH]c2ccccc23)cc(OC)c1OC`, the IC50 in [1] worked out at 4.85 µM; in [2], 28.1 µM; in the data set on HepG2 it was 2.69 µM; with HT-29 [4] it was 1.45 µM. Further, the pKa in data set [3] amounted to 5.3.
Consider `C/C=C/C(=O)OCC1=CCCCC1=O`, for which the Activity in the data set with HT-29 [5] is given as 28.8%; with HT-29 [8], 0.81 g. For the same compound, the outcome in the data set with HT-29 [6], with HT-29 [7], with HT-29 [9], with HT-29 [10], in the data set on HT-29 [11] and in the data set with HT-29 [12] was Active. For the same compound, the outcome in the data set on HT-29 [13] and in the data set on HT-29 [14] was Active. Moreover, the IC50 in [1] was determined as 7.79 µM; in [2], 7.83 µM; in the data set with HepG2, 5.93 µM; in the data set on HT-29 [4], 4.37 µM.
For `COc1cc(-c2nc(N)cc3c2[nH]c2ccccc23)cc(OC)c1OC`, the IC50 in the data set on HepG2 came out at 17.1 µM; with HT-29 [4], 13.5 µM.
`COc1ccc2c(c1)[nH]c1c(C)nccc12` [HARMINE]: the IC50 in data set [1] was 47.8 µM; in [2] it was > 50 µM; in the data set on HepG2, 49.6 µM; in the data set on HT-29 [4] it was 41.8 µM. Besides, the outcome with HT-29 [15], in the data set with HT-29 [16], in the data set on HT-29 [17], in the data set with HT-29 [18], in the data set on HT-29 [20] and in the data set on HT-29 [21] was Active. For the same compound, in the data set with HT-29 [22], the outcome was Active. In the data set on HT-29 [19], this compound yielded an Activity of 20.9%.
